From ChEMBL document CHEMBL3044979, “Microbiologically active Mannich bases derived from 1,2,4-triazoles. The effect of C-5 substituent on antibacterial activity” (2013)
Active and inactive are the calls of the source. The calls are words filed in the database; no cut-off is given here.

Legend:
Pseudomonas aeruginosa = test: Antibacterial activity against Pseudomonas aeruginosa ATCC 9027 assessed as growth inhibition by broth microdilution method; format: functional, organism-based
Procedure, shortened: (§1)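 Preliminary screen: 10 µl of each bacterial suspension spotted on Mueller-Hinton agar containing compound at 1,000 µg ml⁻¹, then incubated 37 °C for 18 h. Inocula were prepared in sterile saline at 0.5 McFarland (150 × 10⁶ CFU ml⁻¹). Compounds were dissolved in DMSO stocks and diluted twofold in Mueller-Hinton broth, final 3.91–1,000 µg ml⁻¹. MIC read in µg ml⁻¹ (CLSI 2008), with ampicillin, cefuroxime and vancomycin as reference agents.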

[1] = system: Staphylococcus epidermidis; test: Antibacterial activity against Staphylococcus epidermidis ATCC 12228 assessed as growth inhibition by broth microdilution method; format: functional; procedure, shortened: as §1
Bacillus subtilis = test: Antibacterial activity against Bacillus subtilis ATCC 6633 assessed as growth inhibition by broth microdilution method; format: functional; procedure, shortened: as §1
Escherichia coli = test: Antibacterial activity against Escherichia coli ATCC 25922 assessed as growth inhibition by broth microdilution method; format: functional, organism-based; procedure, shortened: as §1
Micrococcus luteus = test: Antibacterial activity against Micrococcus luteus ATCC 10240 assessed as growth inhibition by broth microdilution method; format: functional; procedure, shortened: as §1
Staphylococcus aureus [2] = test: Antibacterial activity against Staphylococcus aureus ATCC 25923 assessed as growth inhibition by broth microdilution method; format: functional; procedure, shortened: as §1
Klebsiella pneumoniae = test: Antibacterial activity against Klebsiella pneumoniae ATCC 13883 assessed as growth inhibition by broth microdilution method; format: functional, organism-based; procedure, shortened: as §1
Proteus mirabilis = test: Antibacterial activity against Proteus mirabilis ATCC 12453 assessed as growth inhibition by broth microdilution method; format: functional, organism-based; procedure, shortened: as §1
Staphylococcus aureus [3] = test: Antibacterial activity against Staphylococcus aureus 14001 assessed as growth inhibition by broth microdilution method; format: functional; procedure, shortened: as §1
Bacillus cereus = test: Antibacterial activity against Bacillus cereus ATCC 10876 assessed as growth inhibition by broth microdilution method; format: functional; procedure, shortened: as §1

Row | MIC [1] [µg/mL] | MIC (Bacillus subtilis) [µg/mL] | MIC (Micrococcus luteus) [µg/mL] | MIC (Staphylococcus aureus [2]) [µg/mL] | MIC (Staphylococcus aureus [3]) [µg/mL] | MIC (Bacillus cereus) [µg/mL] | SMILES | growth inhibition (GI) (Pseudomonas aeruginosa) | MBC [1] [µg/mL] | MBC (Bacillus subtilis) [µg/mL] | growth inhibition (GI) (Escherichia coli) | MBC (Micrococcus luteus) [µg/mL] | MBC (Staphylococcus aureus [2]) [µg/mL] | growth inhibition (GI) (Klebsiella pneumoniae) | growth inhibition (GI) (Proteus mirabilis) | MBC (Staphylococcus aureus [3]) [µg/mL] | MBC (Bacillus cereus) [µg/mL]
1 | 31.2 | 31.2 | 15.6 | 31.2 | 62.5 | 31.2 | CCN(CC)Cn1nc(-c2ccc(Cl)cc2)n(-c2ccc(Br)cc2)c1=S | inactive | 250 | 500 | inactive | 62.5 | 250 | inactive | inactive | 250 | 250
2 | 1000 | 250 | 500 | 500 | 500 | 1000 | S=c1n(CN2CCCCC2)nc(-c2ccccc2Cl)n1-c1ccc(Br)cc1 | inactive | > 1000 | > 1000 | inactive | > 1000 | > 1000 | inactive | inactive | > 1000 | > 1000
3 | 1000 | 1000 | 1000 | 1000 | 1000 | 1000 | CCN(CC)Cn1nc(-c2ccccc2)n(-c2ccc(Br)cc2)c1=S | inactive | > 1000 | > 1000 | inactive | > 1000 | > 1000 | inactive | inactive | > 1000 | > 1000
4 | 1000 | 500 | 500 | 1000 | 1000 | 1000 | S=c1n(CN2CCCC2)nc(-c2ccccc2)n1-c1ccc(Br)cc1 | inactive | > 1000 | 1000 | inactive | 1000 | > 1000 | inactive | inactive | > 1000 | > 1000
5 | 1000 | 1000 | 250 | 1000 | 1000 | 1000 | S=c1n(CN2CCOCC2)nc(-c2ccccc2)n1-c1ccc(Br)cc1 | inactive | > 1000 | > 1000 | inactive | 1000 | > 1000 | inactive | inactive | > 1000 | > 1000
6 | 62.5 | 62.5 | 31.2 | 31.2 |  | 62.5 | CCN(CC)Cn1nc(-c2cccc(Cl)c2)n(-c2ccc(Br)cc2)c1=S | inactive | > 1000 | 500 | inactive | 500 | > 1000 | inactive | inactive |  | > 1000
7 | 62.5 | 31.2 | 62.5 | 62.5 | 125 | 62.5 | CCN(CC)Cn1nc(-c2ccccc2Cl)n(-c2ccc(Br)cc2)c1=S | inactive | > 1000 | 62.5 | inactive | 250 | > 1000 | inactive | inactive | > 1000 | > 1000
8 | 0.24 | 15.6 | 0.98 | 0.49 |  | 31.2 | CO/N=C(\C(=O)N[C@@H]1C(=O)N2C(C(=O)O)=C(COC(N)=O)CS[C@H]12)c1ccco1 [CEFUROXIME] |  |  |  |  |  |  |  |  |  | 
9 |  |  |  |  |  | 62.5 | CC1(C)S[C@@H]2[C@H](NC(=O)[C@H](N)c3ccccc3)C(=O)N2[C@H]1C(=O)O [AMPICILLIN] |  |  |  |  |  |  |  |  |  | 
10 | 250 | 62.5 | 62.5 | 31.2 |  | 62.5 | S=c1n(CN2CCCC2)nc(-c2cccc(Cl)c2)n1-c1ccc(Br)cc1 | inactive | > 1000 | 500 | inactive | > 1000 | > 1000 | inactive | inactive |  | > 1000
11 | 31.2 | 15.6 | 62.5 | 31.2 | 125 | 62.5 | S=c1n(CN2CCCC2)nc(-c2ccccc2Cl)n1-c1ccc(Br)cc1 | inactive | 500 | 125 | inactive | 1000 | 500 | inactive | inactive | 500 | > 1000
12 | 62.5 | 62.5 | 31.2 | 31.2 |  | 62.5 | S=c1n(CN2CCCCC2)nc(-c2cccc(Cl)c2)n1-c1ccc(Br)cc1 | inactive | > 1000 | 1000 | inactive | > 1000 | > 1000 | inactive | inactive |  | 1000
13 | 1000 | 1000 | 1000 | 1000 | 1000 | 1000 | S=c1n(CN2CCCCC2)nc(-c2ccc(Cl)cc2)n1-c1ccc(Br)cc1 | inactive | > 1000 | > 1000 | inactive | > 1000 | > 1000 | inactive | inactive | > 1000 | > 1000
14 | 62.5 | 125 | 62.5 | 62.5 | 125 | 62.5 | S=c1n(CN2CCOCC2)nc(-c2ccc(Cl)cc2)n1-c1ccc(Br)cc1 | inactive | 1000 | 125 | inactive | > 1000 | 1000 | inactive | inactive | > 1000 | > 1000
15 | 31 | 63 | 7.81 | 31.2 | 62.5 | 31.2 | S=c1n(CN2CCCC2)nc(-c2ccc(Cl)cc2)n1-c1ccc(Br)cc1 | inactive | 1000 | 125 | inactive | 250 | 500 | inactive | inactive | 1000 | > 1000
16 | 125 | 62.5 | 31.2 | 31.2 |  | 62.5 | S=c1n(CN2CCOCC2)nc(-c2cccc(Cl)c2)n1-c1ccc(Br)cc1 | inactive | > 1000 | 1000 | inactive | 500 | > 1000 | inactive | inactive |  | > 1000
17 | 125 | 125 | 62.5 | 125 | 250 | 125 | S=c1n(CN2CCOCC2)nc(-c2ccccc2Cl)n1-c1ccc(Br)cc1 | inactive | 500 | 250 | inactive | 250 | 500 | inactive | inactive | 500 | > 1000
18 | 1000 | 1000 | 500 | 1000 | 1000 | 1000 | S=c1n(CN2CCCCC2)nc(-c2ccccc2)n1-c1ccc(Br)cc1 | inactive | > 1000 | > 1000 | inactive | 1000 | > 1000 | inactive | inactive | > 1000 | > 1000

Row | SMILES | MIC [1] [µg/mL] | MIC (Bacillus subtilis) [µg/mL] | MIC (Micrococcus luteus) [µg/mL] | MIC (Staphylococcus aureus [2]) [µg/mL] | MIC (Staphylococcus aureus [3]) [µg/mL] | MIC (Bacillus cereus) [µg/mL] | growth inhibition (GI) (Pseudomonas aeruginosa) | MBC [1] [µg/mL] | MBC (Bacillus subtilis) [µg/mL] | growth inhibition (GI) (Escherichia coli) | MBC (Micrococcus luteus) [µg/mL] | MBC (Staphylococcus aureus [2]) [µg/mL] | growth inhibition (GI) (Klebsiella pneumoniae) | growth inhibition (GI) (Proteus mirabilis) | MBC (Staphylococcus aureus [3]) [µg/mL] | MBC (Bacillus cereus) [µg/mL]
19 | CN[C@H](CC(C)C)C(=O)N[C@H]1C(=O)N[C@@H](CC(N)=O)C(=O)N[C@H]2C(=O)N[C@H]3C(=O)N[C@H](C(=O)N[C@H](C(=O)O)c4cc(O)cc(O)c4-c4cc3ccc4O)[C@H](O)c3ccc(c(Cl)c3)Oc3cc2cc(c3O[C@@H]2O[C@H](CO)[C@@H](O)[C@H](O)[C@H]2O[C@H]2C[C@](C)(N)[C@H](O)[C@H](C)O2)Oc2ccc(cc2Cl)[C@H]1O [VANCOMYCIN] |  |  |  |  | 0.98 |  |  |  |  |  |  |  |  |  | 3.91 | 
